Results as given in ChEMBL document CHEMBL1139331, “Molecular modelling studies, synthesis and biological activity of a series of novel bisnaphthalimides and their development as new DNA topoisomerase II inhibitors” (Bioorg Med Chem, 2009).
Calls of active or inactive are those of the source. The calls are words filed in the database; no cut-off is given here.

Assays:
HT-29 [1] = assay: Cytotoxicity against human HT-29 cells after 72 hrs by MTT assay; format: functional, cell-based; settings: HT-29, 72 h
How it was run: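 HT-29 cells, grown in DMEM with 2 mM L-glutamine, 10% heat-inactivated FBS and 1% penicillin/streptomycin at 37 °C, seeded at 1 × 10⁵ cells/ml and exposed 72 h to a range of compound concentrations in DMSO. Cells were then given MTT 3 h, formazan dissolved in SDS/formamide lysis buffer pH 4.7, and absorbance read at 620 nm. Values are % of untreated control; IC50 is from ≥3 experiments.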

HT-29 [2] = assay: Induction of apoptosis in human HT-29 cells assessed as hypodiploid DNA content at 0.5 uM after 48 hrs using propidium iodide staining by flow cytometry; format: functional, cell-based
How it was run: (§1)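 Cultured HT-29 cells were plated at 5 × 10⁵ per 6-cm dish the day before treatment, then exposed 48 h to 0.1–5 μM. Cells were washed in PBS and taken up in 0.1% sodium citrate, 0.1% Triton X-100 and 50 μg/ml PI for 30 min at 4 °C in the dark. Nuclei were run by flow cytometry with debris gated out by forward scatter, and % hypodiploid nuclei counted. Three experiments in triplicate.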

HT-29 [3] = assay: Induction of apoptosis in human HT-29 cells after 48 hrs assessed as hypodiploid DNA content using propidium iodide staining by flow cytometry; format: functional, cell-based; how it was run: as §1
HT-29 [4] = assay: Induction of apoptosis in human HT-29 cells after 48 hrs using propidium iodide staining by flow cytometry in presence of Z-VAD-FMK; format: functional, cell-based
How it was run: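 HT-29 cells were pretreated with the general caspase inhibitor Z-VAD-FMK at 50 μM for 30 min before compound was added, then incubated 48 h. Nuclei were stained with PI in 0.1% citrate/0.1% Triton X-100 for 30 min at 4 °C in the dark. Hypodiploid % was scored by flow cytometry. Three experiments in triplicate; Bonferroni test.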

[5] = target: DNA topoisomerase 2-alpha (Homo sapiens) (UniProt P11388); assay: Inhibition of human recombinant topoisomerase 2alpha-mediated pBR322 DNA cleavage after 30 mins
Sequence of DNA topoisomerase 2-alpha (Homo sapiens) (P11388 whole entry): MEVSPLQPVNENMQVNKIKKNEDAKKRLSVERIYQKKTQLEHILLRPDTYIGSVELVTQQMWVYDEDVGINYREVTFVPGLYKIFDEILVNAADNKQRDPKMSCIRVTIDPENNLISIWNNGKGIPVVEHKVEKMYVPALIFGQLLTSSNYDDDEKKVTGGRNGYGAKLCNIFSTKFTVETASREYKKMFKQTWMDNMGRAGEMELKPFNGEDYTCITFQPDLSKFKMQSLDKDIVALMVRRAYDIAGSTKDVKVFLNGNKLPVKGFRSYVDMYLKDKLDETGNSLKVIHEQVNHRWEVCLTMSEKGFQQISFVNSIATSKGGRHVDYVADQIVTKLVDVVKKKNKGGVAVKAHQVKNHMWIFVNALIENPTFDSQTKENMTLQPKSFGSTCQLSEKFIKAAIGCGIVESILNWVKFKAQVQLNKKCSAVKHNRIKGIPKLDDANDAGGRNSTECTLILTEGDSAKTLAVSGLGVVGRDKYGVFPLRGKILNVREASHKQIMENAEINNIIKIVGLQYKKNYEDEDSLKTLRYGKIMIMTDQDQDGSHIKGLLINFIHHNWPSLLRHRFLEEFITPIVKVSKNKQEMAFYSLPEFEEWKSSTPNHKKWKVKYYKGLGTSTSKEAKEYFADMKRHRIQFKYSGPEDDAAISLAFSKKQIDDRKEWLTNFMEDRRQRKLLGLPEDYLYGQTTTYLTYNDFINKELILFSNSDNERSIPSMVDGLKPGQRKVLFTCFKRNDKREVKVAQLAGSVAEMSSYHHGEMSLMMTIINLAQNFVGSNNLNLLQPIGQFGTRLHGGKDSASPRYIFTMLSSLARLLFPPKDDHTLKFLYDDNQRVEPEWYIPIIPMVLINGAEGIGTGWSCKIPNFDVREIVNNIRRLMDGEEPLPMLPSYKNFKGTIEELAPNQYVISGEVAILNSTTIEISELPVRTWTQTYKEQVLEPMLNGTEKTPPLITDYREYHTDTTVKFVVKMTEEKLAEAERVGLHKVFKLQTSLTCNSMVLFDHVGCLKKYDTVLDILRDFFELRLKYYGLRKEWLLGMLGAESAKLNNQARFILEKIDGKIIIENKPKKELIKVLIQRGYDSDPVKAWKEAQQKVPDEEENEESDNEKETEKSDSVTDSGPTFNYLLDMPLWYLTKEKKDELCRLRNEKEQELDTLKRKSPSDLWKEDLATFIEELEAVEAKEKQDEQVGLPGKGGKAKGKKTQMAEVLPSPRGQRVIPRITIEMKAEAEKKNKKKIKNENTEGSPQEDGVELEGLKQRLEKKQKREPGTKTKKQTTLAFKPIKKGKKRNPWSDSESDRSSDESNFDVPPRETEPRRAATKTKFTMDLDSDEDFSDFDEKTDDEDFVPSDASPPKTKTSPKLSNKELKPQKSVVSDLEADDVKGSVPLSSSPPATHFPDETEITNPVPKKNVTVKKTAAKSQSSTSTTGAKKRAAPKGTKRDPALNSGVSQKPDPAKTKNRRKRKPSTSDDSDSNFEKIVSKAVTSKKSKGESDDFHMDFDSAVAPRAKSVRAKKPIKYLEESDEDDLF

HT-29 [6] = assay: Blockade of cell cycle progression in human HT-29 cells; format: functional, cell-based
HT-29 [7] = assay: Induction of apoptosis in human HT-29 cells assessed as hypodiploid DNA content at 0.1 uM after 48 hrs using propidium iodide staining by flow cytometry; format: functional; how it was run: as §1
[8] = target: DNA topoisomerase 2-alpha (Homo sapiens) (UniProt P11388); assay: Inhibition of human recombinant topoisomerase 2alpha-mediated pBR322 DNA cleavage at 10 uM after 30 mins

Activity [5]	Compound	IC50 (HT-29 [1]) [nM]	Activity (HT-29 [6])	other results
inactive	O=C1c2cccc3cc([N+](=O)[O-])cc(c23)C(=O)N1CCCNC1CC1NCCCN1C(=O)c2cccc3cc([N+](=O)[O-])cc(c23)C1=O (stereo not given)	3300	inactive	Activity (HT-29 [2]): Active; Activity (HT-29 [3]): Dose-dependent effect; Activity (HT-29 [4]): inactive
–	C[C@@H]1CN(CCN2C(=O)c3cccc4cc([N+](=O)[O-])cc(c34)C2=O)C[C@H](C)N1CCN1C(=O)c2cccc3cc([N+](=O)[O-])cc(c23)C1=O	6100	inactive	–
–	O=C1c2cccc3cc([N+](=O)[O-])cc(c23)C(=O)N1CCN1CCN(CCN2C(=O)c3cccc4cc([N+](=O)[O-])cc(c34)C2=O)CC1	2100	inactive	–
inactive	O=C1c2cccc3cc([N+](=O)[O-])cc(c23)C(=O)N1CCCNCCNCCCN1C(=O)c2cccc3cc([N+](=O)[O-])cc(c23)C1=O	501	inactive	Activity (HT-29 [7]): 40%; Activity (HT-29 [3]): Dose-dependent effect; Activity (HT-29 [4]): inactive
–	O=C1c2cccc3cccc(c23)C(=O)N1CCNCCCNCCN1C(=O)c2cccc3cccc(c23)C1=O [ELINAFIDE]	38	–	–
–	O=C1c2cccc3cc([N+](=O)[O-])cc(c23)C(=O)N1CCCCNCCNCCCNCCNCCCCN1C(=O)c2cccc3cc([N+](=O)[O-])cc(c23)C1=O	160	–	Activity [8]: Active
–	O=C1c2cccc3cccc(c23)C(=O)N1CCCCNCCNCCCNCCNCCCCN1C(=O)c2cccc3cccc(c23)C1=O	6100	–	–
–	O=C1c2cccc3cc([N+](=O)[O-])cc(c23)C(=O)N1CCN1CC2CCC(C1)N2CCN1C(=O)c2cccc3cc([N+](=O)[O-])cc(c23)C1=O	7300	inactive	–

Compound	Activity [5]	IC50 (HT-29 [1]) [nM]	Activity (HT-29 [6])	other results
O=C1c2cccc3cc([N+](=O)[O-])cc(c23)C(=O)N1CCNCCNCCN1C(=O)c2cccc3cc([N+](=O)[O-])cc(c23)C1=O	inactive	200	inactive	–
